# ChEMBL document CHEMBL1221342, “Synthesis and in vitro antitumor activity of new 4,5-dihydropyrazole derivatives” (Bioorg Med Chem, 2010)
# pIC50: −log10 of the molar value.
# How the values were obtained:
# [1] = tested on: OVCAR-4; assay: Growth inhibition of human OVCAR4 cells after 48 hrs by SRB assay; type: functional; settings: OVCAR-4, 48 h
# Summary of the method: (§1)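 NCI 60-cell-line screen. Cells grown in RPMI1640 with 5% fetal calf serum and 2 mM L-glutamine, with inoculum density set by cell line. Preincubated 24 h, then given compound in DMSO at 10^-4 to 10^-8 M (five 10-fold steps) for 48 h continuous exposure. Growth measured by SRB protein assay. GI50, TGI and LC50 reported as –log molar.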
# [2] = tested on: KM12; assay: Growth inhibition of human KM12 cells after 48 hrs by SRB assay; type: functional; settings: KM12, 48 h; summary of the method: as §1
# [3] = tested on: RXF 393; assay: Growth inhibition of human RXF393 cells after 48 hrs by SRB assay; type: functional; settings: RXF 393, 48 h; summary of the method: as §1
# [4] = tested on: SR; assay: Growth inhibition of human SR cells after 48 hrs by SRB assay; type: functional; summary of the method: as §1
# [5] = tested on: SF-268; assay: Growth inhibition of human SF268 cells after 48 hrs by SRB assay; type: functional; settings: SF-268, 48 h; summary of the method: as §1
# [6] = tested on: MDA-MB-435; assay: Growth inhibition of human MDA-MB-435 cells after 48 hrs by SRB assay; type: functional; settings: MDA-MB-435, 48 h; summary of the method: as §1
# [7] = tested on: NCI-H460; assay: Cytotoxicity against human NCI-H460 cells after 72 hrs by SRB assay; type: functional, cell-based; settings: NCI-H460, 72 h
# Summary of the method: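 NCI-H460 (ATCC) cells seeded in 96-well plates in growth medium. Scalar drug concentrations added 24 h after plating, then 72 h exposure. Surviving cells stained with sulforhodamine B, OD read at 570 nm. IC50 (50% growth inhibition) fitted from dose–response curves. Mean ± SE of at least three independent experiments.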
# [8] = tested on: SW-620; assay: Growth inhibition of human SW620 cells after 48 hrs by SRB assay; type: functional; settings: SW-620, 48 h; summary of the method: as §1
# [9] = tested on: HT-29; assay: Growth inhibition of human HT-29 cells after 48 hrs by SRB assay; type: functional; settings: HT-29, 48 h; summary of the method: as §1
# [10] = tested on: DU-145; assay: Growth inhibition of human DU145 cells after 48 hrs by SRB assay; type: functional; settings: DU-145, 48 h; summary of the method: as §1
# [11] = tested on: OVCAR-8; assay: Growth inhibition of human OVCAR8 cells after 48 hrs by SRB assay; type: functional; settings: OVCAR-8, 48 h; summary of the method: as §1
# [12] = tested on: SK-MEL-28; assay: Growth inhibition of human SK-MEL-28 cells after 48 hrs by SRB assay; type: functional; settings: SK-MEL-28, 48 h; summary of the method: as §1
# [13] = tested on: CAKI-1; assay: Growth inhibition of human Caki1 cells after 48 hrs by SRB assay; type: functional; settings: CAKI-1, 48 h; summary of the method: as §1
# [14] = Growth inhibition of human […] cells after 48 hrs by SRB assay; type: functional; summary of the method: as §1
# [15] = tested on: NCI-H460; assay: Growth inhibition of human NCI-H460 cells after 48 hrs by SRB assay; type: functional; settings: NCI-H460, 48 h; summary of the method: as §1
# [16] = tested on: CCRF-CEM; assay: Growth inhibition of human CCRF-CEM cells after 48 hrs by SRB assay; type: functional; summary of the method: as §1
# [17] = tested on: HOP-62; assay: Growth inhibition of human HOP62 cells after 48 hrs by SRB assay; type: functional; settings: HOP-62, 48 h; summary of the method: as §1
# [18] = Growth inhibition of human Hs 578T cells after 48 hrs by SRB assay; type: functional; summary of the method: as §1
# [19] = tested on: 786-0; assay: Growth inhibition of human 786-0 cells after 48 hrs by SRB assay; type: functional; settings: 786-0, 48 h; summary of the method: as §1
# [20] = tested on: EKVX; assay: Growth inhibition of human EKVX cells after 48 hrs by SRB assay; type: functional; summary of the method: as §1
# [21] = tested on: MCF7; assay: Growth inhibition of human MCF7 cells after 48 hrs by SRB assay; type: functional; settings: MCF7, 48 h; summary of the method: as §1
# [22] = tested on: MOLT-4; assay: Growth inhibition of human MOLT4 cells after 48 hrs by SRB assay; type: functional; settings: MOLT-4, 48 h; summary of the method: as §1
# [23] = tested on: M14; assay: Growth inhibition of human M14 cells after 48 hrs by SRB assay; type: functional; settings: M14, 48 h; summary of the method: as §1
# [24] = tested on: HCT-15; assay: Growth inhibition of human HCT15 cells after 48 hrs by SRB assay; type: functional; settings: HCT-15, 48 h; summary of the method: as §1
# [25] = tested on: SNB-75; assay: Growth inhibition of human SNB75 cells after 48 hrs by SRB assay; type: functional; settings: SNB-75, 48 h; summary of the method: as §1
# [26] = tested on: NCI-H322M; assay: Growth inhibition of human NCI-H322M cells after 48 hrs by SRB assay; type: functional; summary of the method: as §1
# [27] = tested on: HL-60(TB); assay: Growth inhibition of human HL-60(TB) cells after 48 hrs by SRB assay; type: functional; settings: HL-60, 48 h
# Summary of the method: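 NCI 60-cell-line screen: cells grown in RPMI1640 with 5% fetal calf serum and 2 mM L-glutamine, preincubated 24 h, then exposed to compound in DMSO at five concentrations (10^-4 to 10^-8 M) for 48 h continuous exposure. Growth estimated by sulforhodamine B protein assay; reported as pGI50 (-log molar concentration inhibiting net cell growth by 50%).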
# [28] = tested on: OVCAR-3; assay: Growth inhibition of human OVCAR-3 cells after 48 hrs by SRB assay; type: functional; settings: OVCAR-3, 48 h; summary of the method: as §1
# [29] = tested on: IGROV-1; assay: Growth inhibition of human IGROV1 cells after 48 hrs by SRB assay; type: functional; settings: IGROV-1, 48 h; summary of the method: as §1
# [30] = tested on: NCI/ADR-RES; assay: Growth inhibition of human NCI/ADR-RES cells after 48 hrs by SRB assay; type: functional; summary of the method: as §1
# [31] = tested on: PC-3; assay: Growth inhibition of human PC3 cells after 48 hrs by SRB assay; type: functional; settings: PC-3, 48 h; summary of the method: as §1
# [32] = tested on: HCT-116; assay: Growth inhibition of human HCT116 cells after 48 hrs by SRB assay; type: functional; settings: HCT-116, 48 h; summary of the method: as §1
# [33] = tested on: SF-295; assay: Growth inhibition of human SF295 cells after 48 hrs by SRB assay; type: functional; settings: SF-295, 48 h; summary of the method: as §1
# [34] = tested on: Malme-3M; assay: Growth inhibition of human MALME-3M cells after 48 hrs by SRB assay; type: functional; settings: read-out: pTGI (converted); summary of the method: as §1
# [35] = tested on: A498; assay: Growth inhibition of human A498 cells after 48 hrs by SRB assay; type: functional; settings: A498, 48 h; summary of the method: as §1
smiles,measurement,setting,value
COc1cc(C2=NN(C(C)=O)C(c3cc(OC)c(OC)c(OC)c3)C2)ccc1O (stereo unspecified),GI50,[1],398 nM
same,TGI,[1]; read-out: pTGI (converted),> 100000 nM
same,GI50,[2],251 nM
same,TGI,[2]; read-out: pTGI (converted),> 100000 nM
same,GI50,[3],126 nM
same,GI50,[4],50.1 nM
same,TGI,[4]; read-out: pTGI (converted),501 nM
same,GI50,[5],631 nM
same,TGI,[5]; read-out: pTGI (converted),> 100000 nM
same,GI50,[6],50.1 nM
same,TGI,[6]; read-out: pTGI (converted),200 nM
same,pIC50,[7],6.68
same,GI50,[8],316 nM
same,TGI,[8]; read-out: pTGI (converted),> 100000 nM
same,GI50,[9],316 nM
same,TGI,[9]; read-out: pTGI (converted),> 100000 nM
same,GI50,[10],316 nM
same,TGI,[10]; read-out: pTGI (converted),12600 nM
same,GI50,[11],631 nM
same,TGI,[11]; read-out: pTGI (converted),> 100000 nM
same,GI50,[12],501 nM
same,TGI,[12]; read-out: pTGI (converted),> 100000 nM
same,GI50,[13],316 nM
same,TGI,[13]; read-out: pTGI (converted),> 100000 nM
same,GI50,[14],200 nM
same,TGI,[14]; read-out: pTGI (converted),794 nM
same,GI50,[15],398 nM
same,TGI,[15]; read-out: pTGI (converted),15800 nM
same,GI50,[16],316 nM
same,TGI,[16]; read-out: pTGI (converted),1000 nM
same,GI50,[17],501 nM
same,TGI,[17]; read-out: pTGI (converted),> 100000 nM
same,GI50,[18],200 nM
same,TGI,[18]; read-out: pTGI (converted),631 nM
same,GI50,[19],398 nM
same,TGI,[19]; read-out: pTGI (converted),> 100000 nM
same,GI50,[20],794 nM
same,TGI,[20]; read-out: pTGI (converted),> 100000 nM
same,GI50,[21],251 nM
same,TGI,[21]; read-out: pTGI (converted),> 100000 nM
same,GI50,[22],398 nM
same,TGI,[22]; read-out: pTGI (converted),> 100000 nM
same,GI50,[23],398 nM
same,TGI,[23]; read-out: pTGI (converted),> 100000 nM
same,GI50,[24],398 nM
same,TGI,[24]; read-out: pTGI (converted),> 100000 nM
same,GI50,[25],251 nM
same,TGI,[25]; read-out: pTGI (converted),> 100000 nM
same,GI50,[26],501 nM
same,TGI,[26]; read-out: pTGI (converted),> 100000 nM
same,GI50,[27],158 nM
same,TGI,[27]; read-out: pTGI (converted),501 nM
same,GI50,[28],251 nM
same,TGI,[28]; read-out: pTGI (converted),631 nM
same,GI50,[29],501 nM
same,TGI,[29]; read-out: pTGI (converted),> 100000 nM
same,GI50,[30],251 nM
same,TGI,[30]; read-out: pTGI (converted),> 100000 nM
same,GI50,[31],251 nM
same,TGI,[31]; read-out: pTGI (converted),> 100000 nM
same,GI50,[32],398 nM
same,TGI,[32]; read-out: pTGI (converted),50100 nM
same,GI50,[33],200 nM
same,TGI,[34],> 100000 nM
same,GI50,[35],251 nM
same,TGI,[35]; read-out: pTGI (converted),3980 nM
